The values below come from ChEMBL document CHEMBL1156780, “6-(Het)aryl-7-deazapurine ribonucleosides as novel potent cytostatic agents” (J Med Chem, 2010).

The nature of test [1]: Cytostatic activity against human Hs578 cells after 5 days by SRB assay. Conditions: Hs578, 120 h. Format: functional. The method, boiled down: (§1)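 Cells seeded in RPMI (colon, breast, lung lines), MEM (Du145) or F12K (PC3) with 10% FBS, 37 °C overnight. Day-zero plates fixed with cold 10% TCA. Compounds added as 5-fold serial dilutions for 5 days. Fixed, stained with 0.057% SRB in 1% acetic acid, dye solubilized in 10 mM Tris pH 10.5, A500 read. Growth % corrected for day-0 OD; GIC₅₀ from sigmoidal fit.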

For test [2], the system named is HL-60. Put plainly: Cytotoxicity against human HL60 cells after 3 days by XTT assay. Type of test: functional, cell-based. Conditions: HL-60, 72 h. The method, boiled down: (§2)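 Cell viability of CCRF-CEM, HL60 and HeLa cells measured by XTT assay after 72 h incubation with compounds. IC₅₀ taken as mean of 2–4 independent experiments.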
In general terms: Formazan colour is commonly taken as a measure of viable cells.

The subject of test [3] is CCRF-CEM. Put plainly: Cytotoxicity against human CCRF-CEM cells after 3 days by XTT assay. Type of test: functional, cell-based. The conditions noted are these: 72 h. The method, boiled down: as §2
Test [4] has as its system A549. The test is described as follows: Cytostatic activity against human A549 cells after 5 days by SRB assay. Format: functional. The conditions noted are these: A549, 120 h. The method in brief: as §1
For test [5], the system named is DU-145. The test is described as follows: Cytostatic activity against human DU145 cells after 5 days by SRB assay. Type of test: functional. Conditions: DU-145, 120 h. The method, boiled down: as §1
(In general: Sulforhodamine B stains cellular protein and so reports cell mass.)

Test [6] has as its system HCT-116. Put plainly: Cytostatic activity against human HCT116 cells after 5 days by SRB assay. Format: functional. Conditions: HCT-116, 120 h. The method, boiled down:
as §1

Test [7] can be described thus: Cytotoxicity against human HeLaS3 cells after 3 days by XTT assay. Type of test: functional, cell-based. Conditions: HeLa S3, 72 h.

Structures are written as SMILES.

With `OC[C@H]1O[C@@H](n2ccc3c(-c4ccsc4)ncnc32)[C@H](O)[C@@H]1O`, the GI50 in test [1] amounted to 710 nM; in test [4], 630 nM; in test [5], 32 nM; in test [6] it was 220 nM. The IC50 is greater than 40000 nM in test [2] and 4000 nM in test [3].

With `OC[C@H]1O[C@@H](n2ccc3c(-c4cccnc4)ncnc32)[C@H](O)[C@@H]1O`, the GI50 in test [1], in test [4], in test [5] and in test [6] was greater than 10000 nM in each case. Moreover, the IC50 in test [2], in test [3] and in test [7] was greater than 10000 nM throughout.

For `OC[C@H]1O[C@@H](n2cc(F)c3c(-c4ccsc4)ncnc32)[C@H](O)[C@@H]1O`, the GI50 is 810 nM in test [1], 380 nM in test [4], 66 nM in test [5] and 140 nM in test [6]. Moreover, the IC50 worked out at 4900 nM in test [2], 560 nM in test [3] and 210 nM in test [7].

`OC[C@H]1O[C@@H](n2ccc3c(-c4ccn[nH]4)ncnc32)[C@H](O)[C@@H]1O`: the GI50 in test [1] was 3900 nM; in test [4] it was 3300 nM; in test [5], 410 nM; in test [6] it was 7300 nM. The IC50 in test [2] amounted to 10100 nM; in test [3] it was 910 nM; in test [7], 1100 nM.

As to `OC[C@H]1O[C@@H](n2ccc3c(-c4cc[nH]c4)ncnc32)[C@H](O)[C@@H]1O`, the GI50 stood at 440 nM in test [1], 360 nM in test [4], 30 nM in test [5] and 500 nM in test [6]. The IC50 in test [2] worked out at 1200 nM; in test [3], 280 nM; in test [7], 260 nM.

For `OC[C@H]1O[C@@H](n2cc(F)c3c(-c4c[nH]cn4)ncnc32)[C@H](O)[C@@H]1O`, the GI50 in test [1] is 2100 nM; in test [4], greater than 10000 nM; in test [5], 890 nM; in test [6], greater than 10000 nM. Also, the IC50 in test [3] amounted to 1800 nM; in test [7], 12200 nM.

Take `CCc1ncnc2c1ccn2[C@@H]1O[C@H](CO)[C@@H](O)[C@H]1O`: the GI50 was 4700 nM in test [1], 4400 nM in test [4], 1200 nM in test [5] and 2600 nM in test [6]. The IC50 in test [2] stood at 5600 nM; in test [3], 1250 nM; in test [7], 3600 nM.

Regarding `OC[C@H]1O[C@@H](n2cc(Cl)c3c(-c4ccsc4)ncnc32)[C@H](O)[C@@H]1O`, the GI50 in test [1] stood at 110 nM; in test [4] it was 380 nM; in test [5], 18 nM; in test [6] it was 100 nM. Also, the IC50 in test [2] was found to be 1600 nM; in test [3], 1000 nM; in test [7] it was 340 nM.

As for `OC[C@H]1O[C@@H](n2ccc3c(-c4ccc[se]4)ncnc32)[C@H](O)[C@@H]1O`, the GI50 stood at 290 nM in test [1], 230 nM in test [4], 28 nM in test [5] and 340 nM in test [6]. The IC50 came to 2800 nM in test [2], 1500 nM in test [3] and 7400 nM in test [7].

Consider `OC[C@H]1O[C@@H](n2cc(F)c3c(-c4ccccc4)ncnc32)[C@H](O)[C@@H]1O`, for which the GI50 is greater than 10000 nM in test [1], greater than 10000 nM in test [4], 580 nM in test [5] and greater than 10000 nM in test [6]. In addition, the IC50 was greater than 40000 nM in test [2], 3100 nM in test [3] and 2600 nM in test [7].

For `OC[C@H]1O[C@@H](n2ccc3c(-c4ccccn4)ncnc32)[C@H](O)[C@@H]1O`, the concentration for 50% growth inhibition (GI50) was greater than 10000 nM in test [1], 4900 nM in test [4], 390 nM in test [5] and greater than 10000 nM in test [6]. For the same molecule, the IC50 in test [2] is greater than 40000 nM; in test [3], 1500 nM.

For `OC[C@H]1O[C@@H](n2cc(F)c3c(-c4ccoc4)ncnc32)[C@H](O)[C@@H]1O`, the GI50 in test [1] is 180 nM; in test [4], 60 nM; in test [5], 5 nM; in test [6], 18 nM. The IC50 in test [2] came to 2000 nM; in test [3] it was 1000 nM; in test [7], 170 nM.

Consider `OC[C@H]1O[C@@H](n2cc(F)c3c(-c4nccs4)ncnc32)[C@H](O)[C@@H]1O`, for which the GI50 in test [1] came to 570 nM; in test [4] it was 900 nM; in test [5], 24 nM; in test [6], 1300 nM. For the same molecule, the IC50 turned out to be 1000 nM in test [2], 550 nM in test [3] and 3100 nM in test [7].

As for `OC[C@H]1O[C@@H](n2ccc3c(Cc4ccccc4)ncnc32)[C@H](O)[C@@H]1O`, the GI50 in test [1], in test [4], in test [5] and in test [6] was greater than 10000 nM each time. Also, the figures for the IC50 in test [2], in test [3] and in test [7] were greater than 10000 nM, 3800 nM and greater than 7500 nM, respectively.

On to `OC[C@H]1O[C@@H](n2ccc3c(-c4nccs4)ncnc32)[C@H](O)[C@@H]1O`, for which the GI50 in test [1] was 290 nM; in test [4] it was 410 nM; in test [5], 19 nM; in test [6], 480 nM. Besides, the IC50 in test [2] is 1200 nM; in test [3], 390 nM; in test [7], 130 nM.

On to `OC[C@H]1O[C@@H](n2ccc3c(-c4c[nH]cn4)ncnc32)[C@H](O)[C@@H]1O`, for which the GI50 in test [1] was 1900 nM; in test [4], 2600 nM; in test [5] it was 94 nM; in test [6], 3700 nM. The IC50 came out at 710 nM in test [3] and 3300 nM in test [7].

Turning to `OC[C@H]1O[C@@H](n2cc(Cl)c3c(-c4cccs4)ncnc32)[C@H](O)[C@@H]1O`, the GI50 was 1600 nM in test [1], 380 nM in test [4], 13 nM in test [5] and 270 nM in test [6]. In addition, the IC50 was determined as 5500 nM in test [2], 2700 nM in test [3] and 28200 nM in test [7].

As for `COc1ccc(-c2ncnc3c2ccn3[C@@H]2O[C@H](CO)[C@@H](O)[C@H]2O)cc1`, the GI50 was greater than 10000 nM in test [1], greater than 10000 nM in test [4], 1300 nM in test [5] and greater than 10000 nM in test [6]. For the same molecule, the values for the IC50 in test [2], in test [3] and in test [7] were greater than 10000 nM, 10900 nM and greater than 10000 nM, respectively.

As for `OC[C@H]1O[C@@H](n2cc(Cl)c3c(-c4ccccc4)ncnc32)[C@H](O)[C@@H]1O`, the GI50 in test [1] is greater than 10000 nM; in test [4] it was 2500 nM; in test [5] it was 140 nM; in test [6], 1400 nM. For the same molecule, the results for the IC50 in test [2], in test [3] and in test [7] were 1200 nM, 910 nM and 420 nM, respectively.

As to `OC[C@H]1O[C@@H](n2ccc3c(-c4ccc(F)cc4)ncnc32)[C@H](O)[C@@H]1O`, the GI50 in test [1] is 2500 nM; in test [4], greater than 10000 nM; in test [5], 730 nM; in test [6] it was greater than 10000 nM. The IC50 came out at 52700 nM in test [2], 23200 nM in test [3] and 2900 nM in test [7].

As to `OC[C@H]1O[C@@H](n2ccc3c(-c4cn[nH]c4)ncnc32)[C@H](O)[C@@H]1O`, the GI50 in test [1] was found to be 3100 nM; in test [4], 6200 nM; in test [5], 75 nM; in test [6], 5700 nM. Besides, the values for the IC50 in test [3] and in test [7] were 1000 nM and 4100 nM, respectively.

Consider `OC[C@H]1O[C@@H](n2cc(F)c3c(-c4cc[nH]c4)ncnc32)[C@H](O)[C@@H]1O`, for which the GI50 in test [1] amounted to 360 nM; in test [4] it was 130 nM; in test [5], 10 nM; in test [6], 250 nM. In addition, the IC50 was found to be 1900 nM in test [2], 930 nM in test [3] and 8900 nM in test [7].

On to `OC[C@H]1O[C@@H](n2ccc3c(-c4ccc[nH]4)ncnc32)[C@H](O)[C@@H]1O`, for which the GI50 in test [1] is 1300 nM; in test [4] it was greater than 10000 nM; in test [5], 630 nM; in test [6], greater than 10000 nM. The molecule also showed a half-inhibitory concentration (IC50) in test [3] of 10000 nM.

With `OC[C@H]1O[C@@H](n2ccc3c(-c4ccccc4)ncnc32)[C@H](O)[C@@H]1O`, the GI50 is greater than 10000 nM in test [1], greater than 10000 nM in test [4], 1100 nM in test [5] and greater than 10000 nM in test [6]. In addition, the results for the IC50 in test [3] and in test [7] were 4000 nM and greater than 40000 nM, respectively.

For the molecule `OC[C@H]1O[C@@H](n2cc(Cl)c3c(-c4ccoc4)ncnc32)[C@H](O)[C@@H]1O`, the GI50 in test [1] was determined as 1600 nM; in test [4] it was 1100 nM; in test [5], 54 nM; in test [6], 2000 nM. For the same molecule, the IC50 was determined as 2500 nM in test [2], 1100 nM in test [3] and 2700 nM in test [7].

Take `OC[C@H]1O[C@@H](n2cc(F)c3c(-c4ccc[nH]4)ncnc32)[C@H](O)[C@@H]1O`: the GI50 in test [1] turned out to be 310 nM; in test [4], 190 nM; in test [5], 9 nM; in test [6] it was 450 nM. In addition, the IC50 in test [2] turned out to be 3300 nM; in test [3] it was 410 nM; in test [7], 230 nM.

For the molecule `OCc1ncnc2c1ccn2[C@@H]1O[C@H](CO)[C@@H](O)[C@H]1O`, the GI50 amounted to 53 nM in test [1], 250 nM in test [4], 30 nM in test [5] and 450 nM in test [6]. Further, the results for the IC50 in test [2], in test [3] and in test [7] were 2200 nM, 450 nM and 350 nM, respectively.

What is called GI50 is the concentration that inhibits growth by half. High values mean lower sensitivity of the cells, low ones greater sensitivity of the cells. In general, IC50 refers to the concentration that inhibits the measured activity by half. A higher IC50 goes with weaker potency.
